Test results: ChEMBL document CHEMBL1157589, “Antifungal 3,5-disubstituted furanones: From 5-acyloxymethyl to 5-alkylidene derivatives” (Bioorg Med Chem, 2010)
≈ marks a conversion by molar mass, not a printed value.

Columns and labels:
[1] = system: Candida albicans; test: Antifungal activity against Candida albicans ATCC 44859 after 48 hrs by microdilution method; format: functional; conditions: ATCC 44859, 48 h
In short: (§1)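 Yeasts held on Sabouraud dextrose agar. MIC by NCCLS M27-A broth microdilution in RPMI 1640 with L-glutamine, buffered with 0.165 M MOPS to pH 7.0. Compounds in DMSO (≤2% final), twofold dilutions 500–0.48. Final inoculum 5 × 10³ ± 0.2 cfu mL⁻¹. Incubated at 35 °C; absorbance at 540 nm read at 24 and 48 h. MIC is 80% growth inhibition versus control; run twice in duplicate.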

[2] = system: Candida albicans; test: Antifungal activity against Candida albicans ATCC 90028 after 24 hrs by microdilution method; format: functional; conditions: ATCC 90028, 24 h; in short: as §1
[3] = system: Candida albicans; test: Antifungal activity against Candida albicans ATCC 90028 after 48 hrs by microdilution method; format: functional; conditions: ATCC 90028, 48 h; in short: as §1
[4] = system: Candida parapsilosis; test: Antifungal activity against Candida parapsilosis ATCC 22019 after 24 hrs by microdilution method; format: functional; conditions: Lodderomyces parapsilosis, ATCC 22019, 24 h; in short: as §1
[5] = system: Candida parapsilosis; test: Antifungal activity against Candida parapsilosis ATCC 22019 after 48 hrs by microdilution method; format: functional; conditions: Lodderomyces parapsilosis, ATCC 22019, 48 h; in short: as §1
[6] = system: Pichia kudriavzevii; test: Antifungal activity against Candida krusei ATCC 6258 after 24 hrs by microdilution method; format: functional; conditions: ATCC 6258, 24 h; in short: as §1
[7] = system: Pichia kudriavzevii; test: Antifungal activity against Candida krusei ATCC 6258 after 48 hrs by microdilution method; format: functional; conditions: ATCC 6258, 48 h; in short: as §1
[8] = system: Pichia kudriavzevii; test: Antifungal activity against Candida krusei E28 after 24 hrs by microdilution method; format: functional; conditions: E28, 24 h; in short: as §1
[9] = system: Pichia kudriavzevii; test: Antifungal activity against Candida krusei E28 after 48 hrs by microdilution method; format: functional; conditions: E28, 48 h; in short: as §1
[10] = system: Candida tropicalis; test: Antifungal activity against Candida tropicalis 156 after 24 hrs by microdilution method; format: functional; conditions: Candida tropicalis, 156, 24 h; in short: as §1
[11] = system: Candida tropicalis; test: Antifungal activity against Candida tropicalis 156 after 48 hrs by microdilution method; format: functional; conditions: Candida tropicalis, 156, 48 h; in short: as §1
[12] = system: Nakaseomyces glabratus; test: Antifungal activity against Candida glabrata 20/I after 24 hrs by microdilution method; format: functional; in short: as §1
[13] = system: Nakaseomyces glabratus; test: Antifungal activity against Candida glabrata 20/I after 48 hrs by microdilution method; format: functional; in short: as §1
[14] = system: Clavispora lusitaniae; test: Antifungal activity against Candida lusitaniae 2446/I after 24 hrs by microdilution method; format: functional; in short: as §1
[15] = system: Clavispora lusitaniae; test: Antifungal activity against Candida lusitaniae 2446/I after 48 hrs by microdilution method; format: functional; in short: as §1
[16] = system: Trichosporon beigelii; test: Antifungal activity against Trichosporon beigelii 1188 after 24 hrs by microdilution method; format: functional; conditions: Trichosporon beigelii, 1188, 24 h; in short: as §1
[17] = system: Trichosporon beigelii; test: Antifungal activity against Trichosporon beigelii 1188 after 48 hrs by microdilution method; format: functional; conditions: Trichosporon beigelii, 1188, 48 h; in short: as §1
[18] = system: Aspergillus fumigatus; test: Antifungal activity against Aspergillus fumigatus 231 after 24 hrs by microdilution method; format: functional; conditions: Aspergillus fumigatus, 231, 24 h
In short: (§2)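 Filamentous strains held on Sabouraud dextrose agar. NCCLS M27-A broth microdilution in RPMI 1640 with L-glutamine and 0.165 M MOPS, pH 7.0. DMSO diluent ≤2% final; twofold dilutions 500–0.48. Inoculum 5 × 10³ ± 0.2 cfu mL⁻¹ final.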

[19] = system: Aspergillus fumigatus; test: Antifungal activity against Aspergillus fumigatus 231 after 48 hrs by microdilution method; format: functional; conditions: Aspergillus fumigatus, 231, 48 h; in short: as §2
[20] = system: Lichtheimia corymbifera; test: Antifungal activity against Absidia corymbifera 272 after 24 hrs by microdilution method; format: functional; conditions: Lichtheimia corymbifera, 272, 24 h; in short: as §2
[21] = system: Lichtheimia corymbifera; test: Antifungal activity against Absidia corymbifera 272 after 48 hrs by microdilution method; format: functional; conditions: Lichtheimia corymbifera, 272, 48 h; in short: as §2
[22] = system: Trichophyton mentagrophytes; test: Antifungal activity against Trichophyton mentagrophytes 445 after 72 hrs by microdilution method; format: functional; conditions: Trichophyton mentagrophytes, 445, 72 h
In short: (§3)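 Dermatophyte held on Sabouraud dextrose agar. M27-A microdilution in MOPS-buffered (0.165 M, pH 7.0) RPMI 1640 with L-glutamine. DMSO ≤2% final; twofold dilutions 500–0.48. Inoculum 5 × 10³ ± 0.2 cfu mL⁻¹ final. Incubated at 35 °C; MIC read visually at 72 and 120 h as 80% inhibition of control growth; determined twice in duplicate.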

[23] = system: Trichophyton mentagrophytes; test: Antifungal activity against Trichophyton mentagrophytes 445 after 120 hrs by microdilution method; format: functional; conditions: Trichophyton mentagrophytes, 445, 120 h; in short: as §3
[24] = system: HL-60; test: Cytostatic activity against human HL60 cells after 72 hrs by XTT assay; format: functional, cell-based; conditions: Homo sapiens, HL-60, 72 h; read-out: IC50
In short: (§4)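 Leukemia cells (L1210 ATCC CCL 219, CCRF-CEM ATCC CCL 119, HL-60 ATCC CCL 240) grown in 24-well plates in RPMI 1640 with fetal calf serum. Growth assessed 72 h after drug addition. Viability measured by XTT spectrophotometric assay; potency given as IC50.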

[25] = system: CCRF-CEM; test: Cytostatic activity against human CCRF-CEM cells after 72 hrs by XTT assay; format: functional, cell-based; conditions: Homo sapiens, CCRF-CEM, 72 h; read-out: IC50; in short: as §4
[26] = system: Candida albicans; test: Antifungal activity against Candida albicans ATCC 44859 after 24 hrs by microdilution method; format: functional; conditions: ATCC 44859, 24 h; in short: as §1
[27] = system: HeLa S3; test: Cytostatic activity against human HeLaS3 cells after 48 hrs by XTT assay; conditions: Homo sapiens, HeLa S3, 48 h; read-out: IC50

SMILES | MIC80 [1] [µM] | MIC80 [2] [µM] | MIC80 [3] [µM] | MIC80 [4] [µM] | MIC80 [5] [µM] | MIC80 [6] [µM] | MIC80 [7] [µM] | MIC80 [8] [µM] | MIC80 [9] [µM] | MIC80 [10] [µM] | MIC80 [11] [µM] | MIC80 [12] [µM] | MIC80 [13] [µM] | MIC80 [14] [µM] | MIC80 [15] [µM] | MIC80 [16] [µM] | MIC80 [17] [µM] | MIC80 [18] [µM] | MIC80 [19] [µM] | MIC80 [20] [µM] | other results
O=C1OC(COc2ccc(I)cc2)C=C1c1ccc(Br)cc1 (stereo unspecified) | 1.95 (≈ 0.919 µg/mL) | 3.9 (≈ 1.84 µg/mL) | 7.81 (≈ 3.68 µg/mL) | 31.2 (≈ 14.7 µg/mL) | > 500 | 31.2 (≈ 14.7 µg/mL) | > 500 | 31.2 (≈ 14.7 µg/mL) | > 500 | 15.6 (≈ 7.36 µg/mL) | 31.2 (≈ 14.7 µg/mL) | 1.95 (≈ 0.919 µg/mL) | 3.9 (≈ 1.84 µg/mL) | 7.81 (≈ 3.68 µg/mL) | 31.2 (≈ 14.7 µg/mL) | 7.81 (≈ 3.68 µg/mL) | 500 (≈ 236 µg/mL) | 3.9 (≈ 1.84 µg/mL) | 7.81 (≈ 3.68 µg/mL) | > 500 | MIC80 [21]: > 500 µM; MIC80 [22]: 1.95 µM (≈ 0.919 µg/mL); MIC80 [23]: 3.9 µM (≈ 1.84 µg/mL); IC50 [24]: 7.22 µM; IC50 [25]: 1.19 µM; MIC80 [26]: 0.48 µM (≈ 0.226 µg/mL); IC50 [27]: 4 µM
COC(=O)c1ccc(OCC2C=C(c3ccc(Br)cc3)C(=O)O2)cc1 (stereo unspecified) | 1.95 (≈ 0.786 µg/mL) | 3.9 (≈ 1.57 µg/mL) | 7.81 (≈ 3.15 µg/mL) | 15.6 (≈ 6.3 µg/mL) | 15.6 (≈ 6.3 µg/mL) | 15.6 (≈ 6.3 µg/mL) | 15.6 (≈ 6.3 µg/mL) | 15.6 (≈ 6.3 µg/mL) | 15.6 (≈ 6.3 µg/mL) | 15.6 (≈ 6.3 µg/mL) | 15.6 (≈ 6.3 µg/mL) | 3.9 (≈ 1.57 µg/mL) | 3.9 (≈ 1.57 µg/mL) | 7.81 (≈ 3.15 µg/mL) | 15.6 (≈ 6.3 µg/mL) | 7.81 (≈ 3.15 µg/mL) | 15.6 (≈ 6.3 µg/mL) | 3.9 (≈ 1.57 µg/mL) | 7.81 (≈ 3.15 µg/mL) | 62.5 (≈ 25.2 µg/mL) | MIC80 [21]: 125 µM (≈ 50.4 µg/mL); MIC80 [22]: 3.9 µM (≈ 1.57 µg/mL); MIC80 [23]: 3.9 µM (≈ 1.57 µg/mL); IC50 [24]: 4.05 µM; IC50 [25]: 1.25 µM; MIC80 [26]: 0.48 µM (≈ 0.194 µg/mL); IC50 [27]: 4.5 µM
O=C1OC(COc2ccccc2)C=C1c1ccc(Br)cc1 (stereo unspecified) | 1.95 (≈ 0.673 µg/mL) | 1.95 (≈ 0.673 µg/mL) | 7.81 (≈ 2.7 µg/mL) | 7.81 (≈ 2.7 µg/mL) | 31.2 (≈ 10.8 µg/mL) | 7.81 (≈ 2.7 µg/mL) | 31.2 (≈ 10.8 µg/mL) | 15.6 (≈ 5.39 µg/mL) | 31.2 (≈ 10.8 µg/mL) | 7.81 (≈ 2.7 µg/mL) | 15.6 (≈ 5.39 µg/mL) | 1.95 (≈ 0.673 µg/mL) | 1.95 (≈ 0.673 µg/mL) | 3.9 (≈ 1.35 µg/mL) | 7.81 (≈ 2.7 µg/mL) | 7.81 (≈ 2.7 µg/mL) | 31.2 (≈ 10.8 µg/mL) | 1.95 (≈ 0.673 µg/mL) | 15.6 (≈ 5.39 µg/mL) | 125 (≈ 43.1 µg/mL) | MIC80 [21]: 500 µM (≈ 173 µg/mL); MIC80 [22]: 1.95 µM (≈ 0.673 µg/mL); MIC80 [23]: 3.9 µM (≈ 1.35 µg/mL); IC50 [24]: 4.37 µM; IC50 [25]: 1.09 µM; MIC80 [26]: 0.97 µM (≈ 0.335 µg/mL); IC50 [27]: 4.67 µM
